Published values pooled from the literature.
Compare with care: the assays were run in different laboratories.
Method: competition with immobilised ligand
RPS6KA2 C-terminal kinase domain: Ribosomal protein S6 kinase alpha-2, C-terminal kinase domain (RPS6KA2, Homo sapiens, UniProt Q15349)
RPS6KA2 N-terminal kinase domain: Ribosomal protein S6 kinase alpha-2, N-terminal kinase domain (RPS6KA2, Homo sapiens, UniProt Q15349)

O=C(NCCCN1CCOCC1)c1ccc(Nc2nccc(-c3cc4ccccc4s3)n2)cc1 — remaining binding (RPS6KA2 C-terminal kinase domain; binding; 1 µM): 16%
N#CC1(c2ccccn2)CCN(Cc2cc(C(=O)N3CCCC3)c(=O)n3ccccc23)CC1 — remaining binding (RPS6KA2 N-terminal kinase domain; cell-free assay; 1 µM): 88%
O=C(c1ccc(Nc2ncc(Cl)c(-c3ccc(Cl)s3)n2)cc1)N1CCC(N2CCCC2)CC1 — remaining binding (RPS6KA2 C-terminal kinase domain; binding; 1 µM): 71%
COc1cnc(Nc2cccc(S(N)(=O)=O)c2)nc1N1CCN(c2ccccc2)CC1 — remaining binding (RPS6KA2 C-terminal kinase domain; binding; 1 µM): 84%
O=C(c1ccc(Nc2nccc(-c3cc4ccccc4s3)n2)cc1)N1CCC(N2CCCC2)CC1 — remaining binding (RPS6KA2 N-terminal kinase domain; binding; 1 µM): 100%
Nc1ncc2c(n1)-c1c([nH]c3ccc(C#CC4CC4)cc13)CCCC2 — remaining binding (RPS6KA2 C-terminal kinase domain; binding; 1 µM): 92%
O=C(c1ccc(Nc2ncc(Cl)c(-c3cc4ccccc4s3)n2)cc1)N1CCC(N2CCCC2)CC1 — remaining binding (RPS6KA2 N-terminal kinase domain; binding; 1 µM): 100%
Nc1cnc(N2CCc3cc(S(=O)(=O)Nc4c(F)cc(Cl)cc4F)cc(N4CCCC4=O)c32)nc1 — remaining binding (RPS6KA2 N-terminal kinase domain; cell-free assay; 1 µM): 88%
CC1CCCN1c1nccc(-c2cnn3ncccc23)n1 (stereo not drawn) — remaining binding (RPS6KA2 N-terminal kinase domain; binding; 1 µM): 100%
COc1ncc2cc3ccccc3nc2c1C#N — remaining binding (RPS6KA2 N-terminal kinase domain; cell-free assay; 5 µM): 91%
Cc1cnc(Nc2ccc(C(=O)N3CCC(N4CCCC4)CC3)cc2)nc1-c1cc2ccccc2s1 — remaining binding (RPS6KA2 N-terminal kinase domain; binding; 1 µM): 100%
CNC(=O)[C@@H]1CC[C@@H](n2c(-c3ccc4cnccc4c3)nc3ccc(C(=O)NCc4cccc(C(N)=O)c4)cc32)C1 — remaining binding (RPS6KA2 N-terminal kinase domain; binding; 1 µM): 100%
C[C@@H](c1ccc(-n2cnc3c(N)ncnc32)cc1)N1CCc2nn(C)c(Cc3ccccc3)c2C1=O — remaining binding (RPS6KA2 N-terminal kinase domain; binding; 0.1 µM): 96%
C[C@@H]1CCN(c2nccc(-c3cnn4ncccc34)n2)C1 — remaining binding (RPS6KA2 N-terminal kinase domain; binding; 1 µM): 79%
COc1ccc2c(O[C@@H]3C[C@H]4C(=O)N[C@]5(C(=O)O)CC5/C=C\CCCCC[C@H](NC(=O)OC5CCCC5)C(=O)N4C3)cc(-c3csc(NC(=O)C(C)C)n3)nc2c1C (stereo partly drawn) — remaining binding (RPS6KA2 C-terminal kinase domain; cell-free assay; 1 µM): 100%
CCN1CCN(Cc2ccc(C(=O)Nc3ccc(C)c(Oc4ccc5c(c4)CC(=O)N5)c3)cc2C(F)(F)F)CC1 — remaining binding (RPS6KA2 C-terminal kinase domain; binding; 1 µM): 91%
O=C(NCCCN1CCOCC1)c1ccc(Nc2ncc(Cl)c(-c3ccc(Cl)s3)n2)cc1 — remaining binding (RPS6KA2 C-terminal kinase domain; binding; 1 µM): 63%
CO[C@H]1CC[C@H](CNc2ccc(S(=O)(=O)NC(=O)c3ccc(N4CCN(CC5=C(c6ccc(Cl)cc6)CC(C)(C)CC5)CC4)cc3Oc3cnc4[nH]ccc4c3)cc2[N+](=O)[O-])CC1 — remaining binding (RPS6KA2 N-terminal kinase domain; cell-free assay; 1 µM): 97%
O=C(Nc1c[nH]nc1C(=O)NC1CCNCC1)c1cc(F)cc(F)c1 — remaining binding (RPS6KA2 C-terminal kinase domain; binding; 1 µM): 100%
CC(C)CC(=O)N1CCc2nc(-c3ccc(Br)cc3)nc(N(C)Cc3ccccc3)c2C1 — remaining binding (RPS6KA2 C-terminal kinase domain; cell-free assay; 0.1 µM): 100%
Cc1cnn2ncc(-c3ccnc(N(C)C)n3)c2c1 — remaining binding (RPS6KA2 C-terminal kinase domain; binding; 1 µM): 100%
c1cncc(-c2cccc(Nc3nccc(NC4CCCCC4)n3)c2)c1 — remaining binding (RPS6KA2 C-terminal kinase domain; binding; 10 µM): 100%
FC(F)(F)Oc1cccc(-c2cnc3ccc(-c4ccncc4)nn23)c1 — remaining binding (RPS6KA2 C-terminal kinase domain; binding; 5 µM): 82%
CCS(=O)(=O)c1cc2cc(C[C@](O)(CC(C)(C)c3ccc(F)cc3C(N)=O)C(F)(F)F)[nH]c2cn1 — remaining binding (RPS6KA2 C-terminal kinase domain; cell-free assay; 1 µM): 81%
O=C(NCC1CCOCC1)c1n[nH]cc1NC(=O)c1c(F)cccc1F — remaining binding (RPS6KA2 N-terminal kinase domain; binding; 1 µM): 100%
CN(C)c1nccc(-c2cnc3ncccn23)n1 — remaining binding (RPS6KA2 C-terminal kinase domain; binding; 1 µM): 91%
C[C@@H](c1cccc(C#N)c1)n1cc(Cl)cc(C(N)=O)c1=N — remaining binding (RPS6KA2 C-terminal kinase domain; cell-free assay; 1 µM): 100%
c1cnn2ncc(-c3ccnc(N4CCC45COC5)n3)c2c1 — remaining binding (RPS6KA2 C-terminal kinase domain; binding; 1 µM): 85%
C=CC(=O)N1CCC(C(=O)NCC(=O)N2CCN(c3nc(-c4cnc(N)nc4C(F)F)nc(N4CCOCC4)n3)CC2)CC1 — remaining binding (RPS6KA2 C-terminal kinase domain; binding; 1 µM): 93%
CN(CCCC(F)(F)F)c1nccc(-c2cnn3ncccc23)n1 — remaining binding (RPS6KA2 C-terminal kinase domain; binding; 1 µM): 100%
COc1cnc(Nc2cccc(S(N)(=O)=O)c2)nc1N1CCN(c2ccccc2)C(=O)C1 — remaining binding (RPS6KA2 N-terminal kinase domain; binding; 1 µM): 96%
CS(=O)(=O)c1cc(C2(NC(=O)c3cncc4c3cnn4-c3ccc(F)cc3)CC2)ccn1 — remaining binding (RPS6KA2 C-terminal kinase domain; cell-free assay; 1 µM): 88%
N[C@@H]1CCN(c2nccc(-c3cnn4ncccc34)n2)C1 — remaining binding (RPS6KA2 C-terminal kinase domain; binding; 1 µM): 100%
